Reference: PMC7042484 (Redox Biology, 2020)
Entries after “also recorded” stand apart in the source; their conditions may differ.

Assays:
[1] = test system: C-terminal mutant dehydrogenase domain of bacterial NOX5; test: NADPH-depletion assay on C-terminal mutant NOX5 dehydrogenase domain; type: biochemical, Cylindrospermum stagnale
[2] = target: T1, human NOX2 (Homo sapiens, UniProt P04839); test: Initial evaluation on NOX2 membrane preparations; type: biochemical
T1 sequence (P04839 2-570 limits assumed): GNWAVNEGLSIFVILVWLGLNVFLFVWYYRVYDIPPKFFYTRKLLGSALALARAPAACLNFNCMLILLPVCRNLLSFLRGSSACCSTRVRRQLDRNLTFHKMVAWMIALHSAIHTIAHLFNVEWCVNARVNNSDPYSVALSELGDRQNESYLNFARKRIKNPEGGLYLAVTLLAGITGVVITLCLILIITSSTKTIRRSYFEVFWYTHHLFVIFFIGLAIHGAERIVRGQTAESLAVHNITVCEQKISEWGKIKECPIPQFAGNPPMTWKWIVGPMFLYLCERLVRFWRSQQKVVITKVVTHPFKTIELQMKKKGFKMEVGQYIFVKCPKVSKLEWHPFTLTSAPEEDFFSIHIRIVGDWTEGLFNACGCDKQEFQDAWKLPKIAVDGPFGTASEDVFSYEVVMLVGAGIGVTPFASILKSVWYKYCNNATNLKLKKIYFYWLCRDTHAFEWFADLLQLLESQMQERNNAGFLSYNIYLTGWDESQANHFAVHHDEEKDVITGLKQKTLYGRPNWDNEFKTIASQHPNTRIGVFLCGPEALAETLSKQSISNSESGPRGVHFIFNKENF
T1 sequence (P13498 2-195 partner limits assumed): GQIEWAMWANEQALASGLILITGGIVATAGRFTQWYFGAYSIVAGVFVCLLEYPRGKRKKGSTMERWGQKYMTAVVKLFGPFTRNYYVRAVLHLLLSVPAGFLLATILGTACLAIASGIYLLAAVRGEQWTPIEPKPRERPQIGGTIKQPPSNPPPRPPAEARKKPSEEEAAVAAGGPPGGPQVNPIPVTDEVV

[3] = target: T2, human NOX4 (Homo sapiens, UniProt Q9NPH5); test: Initial evaluation on NOX4 membrane preparations; type: biochemical; conditions: for inhibition of NOX4 (in words): 100 μM compound, membranes
T2 sequence (Q9NPH5 1-578): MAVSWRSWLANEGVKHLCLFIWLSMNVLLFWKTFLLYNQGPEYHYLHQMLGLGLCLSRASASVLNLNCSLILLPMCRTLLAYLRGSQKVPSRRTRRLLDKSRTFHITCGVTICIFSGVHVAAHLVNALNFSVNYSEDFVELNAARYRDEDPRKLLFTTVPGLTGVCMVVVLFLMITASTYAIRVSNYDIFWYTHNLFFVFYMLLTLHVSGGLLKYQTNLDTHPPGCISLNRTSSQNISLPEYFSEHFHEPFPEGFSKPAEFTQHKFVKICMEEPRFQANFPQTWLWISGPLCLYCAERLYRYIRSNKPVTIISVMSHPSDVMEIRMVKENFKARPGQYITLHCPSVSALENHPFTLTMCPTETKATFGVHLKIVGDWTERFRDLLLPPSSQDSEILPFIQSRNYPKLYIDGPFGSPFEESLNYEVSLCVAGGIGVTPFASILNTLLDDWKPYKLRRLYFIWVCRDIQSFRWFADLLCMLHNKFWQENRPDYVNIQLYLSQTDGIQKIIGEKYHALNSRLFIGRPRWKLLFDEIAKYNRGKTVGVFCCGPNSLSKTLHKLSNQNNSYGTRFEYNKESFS
T2 sequence (P13498 2-195 partner limits assumed): T1 sequence (P13498 2-195 partner limits assumed)
Summary of the method: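 NOX4-p22 membranes from transfected HEK293 EBNA-1 cells, compound 100 μM, 10 min preincubation at 4 °C in PBS. Amplex Red: 100 μg membranes, 12.5 μM Amplex Red, 0.02 U/ml HRP, 40 μM FAD, started with 40 μM NADPH, ex 572/em 583 nm. CBA: 50 μg membranes, 20 μM FAD, then 200 μM coumarin boronic acid and 50 μM NADPH, ex 320/em 430 nm.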

[4] = test system: C668S mutant of the NOX5 dehydrogenase domain; test: Enzymatic assay on C668S mutant NOX5 dehydrogenase domain; type: biochemical, Cylindrospermum stagnale; conditions: enzymatic assays
Summary of the method: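 Purified strep-tagged C. stagnale NOX5 dehydrogenase domain (residues 413–693), C668S mutant, 1 μM in 50 mM Hepes pH 7.5 without added FAD. Run at 25 °C in a thermostatted spectrophotometer; rates followed as NADPH oxidation at 340 nm.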

[5] = target: xanthine oxidase (Bos taurus, UniProt P80457); test: Xanthine Oxidase assay; type: biochemical; conditions: 100 μM compound, hypoxanthine, Amplex Red/peroxidase
Summary of the method: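 Compound (100 μM) with xanthine oxidase, 100 μM Amplex Red, 0.4 U/mL horseradish peroxidase and 0.2 mM hypoxanthine. 15 min at 37 °C; H2O2-derived resorufin read by fluorescence, ex 530/em 590 nm.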

[6] = target: T3, bacterial NOX5 (Cylindrospermum stagnale, UniProt K9WT99); test: Initial evaluation on NOX5 membrane preparations; type: biochemical; conditions: 100 μM compound, membranes
T3 sequence (K9WT99 1-693): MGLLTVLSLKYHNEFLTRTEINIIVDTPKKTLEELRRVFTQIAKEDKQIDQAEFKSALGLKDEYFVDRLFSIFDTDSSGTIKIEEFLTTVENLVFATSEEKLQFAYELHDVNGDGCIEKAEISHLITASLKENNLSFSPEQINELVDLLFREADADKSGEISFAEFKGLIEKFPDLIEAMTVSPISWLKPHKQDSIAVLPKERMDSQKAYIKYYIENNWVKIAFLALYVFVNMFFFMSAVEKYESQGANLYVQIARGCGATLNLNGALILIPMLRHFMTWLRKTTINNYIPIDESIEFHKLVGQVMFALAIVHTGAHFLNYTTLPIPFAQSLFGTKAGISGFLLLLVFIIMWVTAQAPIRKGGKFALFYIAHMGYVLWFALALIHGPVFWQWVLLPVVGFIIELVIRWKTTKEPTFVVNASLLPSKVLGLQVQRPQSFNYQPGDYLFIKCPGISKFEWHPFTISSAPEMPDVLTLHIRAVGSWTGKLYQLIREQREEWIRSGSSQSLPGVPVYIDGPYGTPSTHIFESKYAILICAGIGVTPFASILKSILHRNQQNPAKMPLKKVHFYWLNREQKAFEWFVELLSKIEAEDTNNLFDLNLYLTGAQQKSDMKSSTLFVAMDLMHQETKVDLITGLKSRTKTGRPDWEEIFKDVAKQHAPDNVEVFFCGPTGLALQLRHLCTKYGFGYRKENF

[7] = target: T4, wild-type dehydrogenase domain of bacterial NOX5 (Cylindrospermum stagnale, UniProt K9WT99); test: NADPH-depletion assay on purified wild-type NOX5 dehydrogenase domain; type: biochemical; conditions: wild-type domain, exogenous FAD 300 μM
T4 sequence (K9WT99 413-693): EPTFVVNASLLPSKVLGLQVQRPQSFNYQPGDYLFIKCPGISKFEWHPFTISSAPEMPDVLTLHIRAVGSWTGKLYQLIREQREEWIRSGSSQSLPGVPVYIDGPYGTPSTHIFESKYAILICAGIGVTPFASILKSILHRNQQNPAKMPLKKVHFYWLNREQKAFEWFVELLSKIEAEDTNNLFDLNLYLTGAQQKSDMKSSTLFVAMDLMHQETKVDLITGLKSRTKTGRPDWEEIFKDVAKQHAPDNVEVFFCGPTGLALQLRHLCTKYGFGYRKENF

[8] = target: full-length bacterial NOX5 (Cylindrospermum stagnale, UniProt K9WT99); test: biochemical
[9] = target: T3, bacterial NOX5; test: MCLA assay on NOX5 membranes; type: biochemical
Summary of the method: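 E. coli membranes carrying FLAG-(His)8-SUMO-tagged C. stagnale NOX5, 12 μg, in PBS with 1 mM CaCl2, 0.5 μM FAD and 1 μM MCLA. Compound (100 μM single point, or concentration series) 10 min at 25 °C. Started with 200 μM NADPH; chemiluminescence read. Membranes lacking NOX5 set noise level. IC50 by sigmoidal fit, % of untreated control.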

Chain of xanthine oxidase (P80457 whole entry): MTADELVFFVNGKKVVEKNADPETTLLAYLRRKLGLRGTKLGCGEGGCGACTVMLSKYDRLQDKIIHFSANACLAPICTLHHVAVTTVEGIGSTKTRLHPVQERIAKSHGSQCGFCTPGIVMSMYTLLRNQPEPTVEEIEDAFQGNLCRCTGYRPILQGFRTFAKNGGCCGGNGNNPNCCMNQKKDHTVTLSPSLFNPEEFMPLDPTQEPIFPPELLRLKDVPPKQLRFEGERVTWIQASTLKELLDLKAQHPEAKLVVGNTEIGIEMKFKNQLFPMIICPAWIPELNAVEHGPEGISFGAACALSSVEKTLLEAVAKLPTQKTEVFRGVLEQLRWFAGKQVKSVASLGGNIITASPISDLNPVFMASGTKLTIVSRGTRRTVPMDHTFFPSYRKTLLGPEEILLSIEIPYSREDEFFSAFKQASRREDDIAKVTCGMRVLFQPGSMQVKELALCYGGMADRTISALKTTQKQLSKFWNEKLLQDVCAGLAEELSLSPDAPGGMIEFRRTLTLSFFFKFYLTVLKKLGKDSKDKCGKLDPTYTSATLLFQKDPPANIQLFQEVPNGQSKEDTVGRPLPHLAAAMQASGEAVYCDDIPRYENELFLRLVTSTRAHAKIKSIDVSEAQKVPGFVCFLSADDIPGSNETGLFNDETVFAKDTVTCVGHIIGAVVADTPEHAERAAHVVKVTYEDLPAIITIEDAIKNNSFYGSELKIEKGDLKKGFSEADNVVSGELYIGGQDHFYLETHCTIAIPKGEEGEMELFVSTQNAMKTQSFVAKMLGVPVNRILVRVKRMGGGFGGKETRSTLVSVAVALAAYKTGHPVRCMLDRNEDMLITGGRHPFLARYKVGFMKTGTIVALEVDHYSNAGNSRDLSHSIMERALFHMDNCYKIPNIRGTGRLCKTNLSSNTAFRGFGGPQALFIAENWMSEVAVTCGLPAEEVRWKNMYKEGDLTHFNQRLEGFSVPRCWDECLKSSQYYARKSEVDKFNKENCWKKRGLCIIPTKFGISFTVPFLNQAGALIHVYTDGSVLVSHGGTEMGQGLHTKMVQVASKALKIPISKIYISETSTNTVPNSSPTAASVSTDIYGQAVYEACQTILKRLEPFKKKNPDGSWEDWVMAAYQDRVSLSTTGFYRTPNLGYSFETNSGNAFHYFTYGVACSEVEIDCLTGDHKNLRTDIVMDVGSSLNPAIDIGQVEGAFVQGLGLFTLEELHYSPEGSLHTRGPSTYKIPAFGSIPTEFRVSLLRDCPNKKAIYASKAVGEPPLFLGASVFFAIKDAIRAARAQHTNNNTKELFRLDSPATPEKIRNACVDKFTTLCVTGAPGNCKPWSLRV

Structure (SMILES) | inhibition of the mutant dehydrogenase ([1]; 100 μM inhibitor, C-terminal (PWLEL) low-activity mutant) | inhibition at 100 µM ([2]; read-out: inhibition of NOX2) | inhibition of NOX2 with long incubation ([2]; sufficiently long incubation times (Fig. 7B)) | inhibition of NOX4 (in words) [3] | inhibition at 100 µM ([3]; read-out: inhibition of NOX4) | inhibition of the C668S mutant domain [4] | inhibition of the hydrogen peroxide-producing activity of xanthine oxidase [5] | inhibition of NOX5 (in words) [6] | αKi ([1]; uncompetitive, low-activity mutant of the dehydrogenase domain) | αKi [7] | Ki [8] | inhibition of NOX2 (in words) ([2]; 100 μM compound, membranes) | IC50 [9]
c1ccc(Cn2nnc3c(Sc4nc5ccccc5o4)ncnc32)cc1 [VAS2870, 3-benzyl-7-(2-benzoxazolyl)thio-1,2,3-triazolo[4,5-d]pyrimidine] | 20–30% | 40 to 70% | became significant | powerful NOX4 inhibitors | 40 to 70% | could not inhibit the mutant domain |  |  |  |  |  |  | 
c1ccc2c(c1)[I+]c1ccccc1-2 [DPI, Diphenylene iodonium] |  |  |  | full |  |  | powerful inhibitions; also recorded: inhibits xanthine oxidase | full | 0.42 ± 0.06 µM | 127 ± 13 µM | 980 ± 140 nM | full | 3280 ± 1320 nM
